Measurements published in ChEMBL document CHEMBL1142157, “Optimal antimicrobial catheter lock solution, using different combinations of minocycline, EDTA, and 25-percent ethanol, rapidly eradicates organisms embedded in biofilm” (2007).

What was measured:
Assay type in all cases: functional
Staphylococcus aureus [1] = assay: Antimicrobial activity against methicillin-resistant Staphylococcus aureus embedded in MRD biofilm model at 3 mg/ml after 15 mins
How it was run: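 MRSA clinical isolates from catheter-related bacteremia. Infusate of 2 × 10^5 CFU/ml in 5% dextrose water pumped through a modified Robbins device at 60 ml/h for 8 h at 37°C, then 10 h further incubation and a 2 h saline flush. Catheter segments soaked in drug in Mueller-Hinton broth for 15 min at 37°C, scrape-sonicated in TSB, plated on blood agar overnight. Mean CFU/ml, capped at 500.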

Staphylococcus aureus [2] = assay: Antimicrobial activity against methicillin-resistant Staphylococcus aureus embedded in MRD biofilm model at 3 mg/ml after 15 mins in drug assessed as 24 hr regrowth
How it was run: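 MRSA biofilm grown on catheter segments in a modified Robbins device: 5% dextrose infusate at 2 × 10^5 CFU/ml, 60 ml/h for 8 h at 37°C, then 10 h incubation and a saline flush. Segments exposed to drug in broth for 15 min at 37°C, then reincubated 24 h at 37°C in Mueller-Hinton broth, scrape-sonicated and plated on blood agar. Mean CFU/ml, capped at 500.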

Candida parapsilosis [3] = assay: Antimicrobial activity against Candida parapsilosis embedded in MRD biofilm at 3 mg/ml after 15 mins
How it was run: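 MRD catheter segments colonized by infusing C. parapsilosis-infected 5% dextrose (2 × 10^2 CFU/ml) at 60 ml/h for 8 h at 37°C, then incubated 10 h more and flushed with saline 2 h. Segments soaked 15 min at 37°C in drug in Mueller-Hinton broth (MHB alone as control). Then scrape-sonicated 5 min in Trypticase soy broth and plated on blood agar overnight. Mean CFU/ml ± SD reported, capped at 500.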

Candida parapsilosis [4] = assay: Antimicrobial activity against Candida parapsilosis embedded in MRD biofilm at 3 mg/ml after 15 mins in drug assessed as 24 hr regrowth
How it was run: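 MRD C. parapsilosis-colonized segments were soaked 15 min at 37°C in drug in broth. A second set was reincubated 24 h at 37°C in Mueller-Hinton broth, scrape-sonicated and plated on sheep blood agar overnight. Regrowth is given as mean CFU/ml ± SD, capped at 500.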

Staphylococcus aureus [5] = assay: Antimicrobial activity against methicillin-resistant Staphylococcus aureus in silicone disk biofilm at 3 mg/ml after 60 mins
How it was run: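 Silicone disks preconditioned in human plasma for 24 h at 37°C with shaking, then shaken 24 h at 37°C with MRSA at 5.5 × 10^5 cells/ml in MHB. Disks washed 30 min in 0.9% saline, exposed to drug for 1 h at 37°C, sonicated 5 min in saline, vortexed and plated on blood agar overnight. 5–10 replicates. Mean CFU/ml, capped at 5,000.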

Staphylococcus aureus [6] = assay: Antimicrobial activity against methicillin-resistant Staphylococcus aureus in silicone disk biofilm at 3 mg/ml after 60 mins in drug assessed as 24 hr regrowth
How it was run: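 MRSA biofilm on plasma-coated silicone disks (inoculum 5.5 × 10^5 cells/ml in MHB, 24 h, 37°C, shaking), saline-washed, then exposed to drug for 1 h at 37°C. Disks washed in saline, incubated overnight at 37°C in Trypticase soy broth, sonicated 5 min in that broth and plated on blood agar. 5–10 replicates. Mean CFU/ml, capped at 5,000.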

Candida parapsilosis [7] = assay: Antimicrobial activity against Candida parapsilosis in silicone disk biofilm at 3 mg/ml after 60 mins
How it was run: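 Silicone disks were preconditioned in human plasma for 24 h at 37°C with shaking. They were then colonized 24 h with C. parapsilosis at 5.5 × 10^5 cells/ml in MHB and washed 30 min in saline. Disks were exposed 1 h at 37°C to drug or MHB, sonicated 5 min in saline, vortexed and plated on blood agar. 5–10 replicates; mean CFU/ml ± SD, capped at 5,000.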

Candida parapsilosis [8] = assay: Antimicrobial activity against Candida parapsilosis in silicone disk biofilm at 3 mg/ml after 60 mins in drug assessed as 24 hr regrowth
How it was run: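 C. parapsilosis biofilm on plasma-coated silicone disks was exposed 1 h at 37°C to drug, then saline-washed and incubated overnight at 37°C in Trypticase soy broth. Disks were then sonicated 5 min in that broth and plated on sheep blood agar. 5–10 replicates; regrowth is given as mean CFU/ml ± SD, capped at 5,000.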

CN(C)c1ccc(O)c2c1C[C@H]1C[C@H]3[C@H](N(C)C)C(O)=C(C(N)=O)C(=O)[C@@]3(O)C(O)=C1C2=O [MINOCYCLINE]
CFU/ml (Staphylococcus aureus [1]): 324
CFU/ml (Staphylococcus aureus [2]): 308
CFU/ml (Candida parapsilosis [3]): 138
CFU/ml (Candida parapsilosis [4]): 500
CFU/ml (Staphylococcus aureus [5]): 5000
CFU/ml (Staphylococcus aureus [6]): 5000
CFU/ml (Candida parapsilosis [7]): 5000
CFU/ml (Candida parapsilosis [8]): 5000
